The source of these data is ChEMBL document CHEMBL4043131, “New prodrugs of two pyrimidine acyclic nucleoside phosphonates: Synthesis and antiviral activity” (Bioorg Med Chem, 2017).

The source made the active and inactive calls. No cut-off for these calls is given here.

One data set deals with Human alphaherpesvirus 2. Kind of data set: Antiviral activity against Herpes simplex virus 2 G infected in HEL cells assessed as inhibition of virus-induced cytopathic effect. It is filed as functional, cell-based. The settings on record: Human alphaherpesvirus 2, strain G. In short, it runs like this: (§1)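 Confluent cell monolayers were infected with 100 CCID50 of virus (1 CCID50 = dose infecting 50% of cultures) and incubated with varying compound concentrations. Cytopathicity was scored once complete in untreated infected controls.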

In data set [1] the test system is Human alphaherpesvirus 3. Kind of data set: Antiviral activity against wild type thymidine kinase expressing Varicella-Zoster virus Oka infected in HEL cells assessed as inhibition of virus-induced plaque formation. It is filed as functional, cell-based. The following applies: Human alphaherpesvirus 3, Oka. An outline of the steps:
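Confluent HEL cultures were inoculated with 20 PFU of VZV and incubated with varying compound concentrations. Plaques were counted once formation was complete in untreated infected controls.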

Data set [2] has as its system Human alphaherpesvirus 3. Kind of data set: Antiviral activity against wild type thymidine kinase-deficient Varicella-Zoster virus 07-1 infected in HEL cells assessed as inhibition of virus-induced plaque formation. It counts as functional, cell-based. The following applies: Human alphaherpesvirus 3, 07-1, HEL. In short, it runs like this:
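HEL fibroblast monolayers were infected with 20 PFU of VZV and kept with varying compound concentrations. Plaques were counted once formation was complete in untreated infected controls.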

In data set [3] the test system is Human betaherpesvirus 5. The data set is described as follows: Antiviral activity against Human cytomegalovirus AD169 infected in HEL cells assessed as inhibition of virus-induced cytopathic effect. It is filed as functional, cell-based. The following applies: Human betaherpesvirus 5, AD169, HEL. An outline of the steps: as §1
(In general: Cytopathic effects are the visible damage that an infection or toxin causes in cultured cells.)

Data set [4] deals with Human betaherpesvirus 5. Kind of data set: Antiviral activity against Human cytomegalovirus Davis infected in HEL cells assessed as inhibition of virus-induced cytopathic effect. It is filed as functional, cell-based. The following applies: Human betaherpesvirus 5, Davis. An outline of the steps:
as §1

A short description of data set [5]: Cytotoxicity against HEL cells assessed as alteration of cell morphology by microscopic analysis. It is filed as cell-based. The settings on record: human. An outline of the steps: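 MCC is the lowest compound concentration causing a microscopically detectable alteration of cell morphology.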
Data set [6] in a line: (§2) Cytotoxicity against HEL cells assessed as reduction in cell growth after 3 days by coulter counter method. It counts as cell-based. The settings on record: human, HEL cells. In short, it runs like this:
(§3)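 HEL cells were seeded at 5 × 10³ cells/well and grown for 24 h, then given medium containing graded compound concentrations. After 3 days at 37 °C, cells were counted by Coulter counter.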

The subject of the next data set is Coxsackievirus B4. The data set is described as follows: Antiviral activity against Coxsackie virus B4 infected in human HeLA cells assessed as inhibition of virus-induced cytopathic effect. It is filed as functional, cell-based. In short, it runs like this: as §1
Data set [7] in a line: Antiviral activity against Respiratory syncytial virus A strain long infected in human HeLA cells assessed as inhibition of virus-induced cytopathic effect. It is filed as functional, cell-based. An outline of the steps: as §1
The test system of another data set is Human respirovirus 3. The data set is described as follows: Antiviral activity against Parainfluenza virus 3 infected in African green monkey Vero cells assessed as inhibition of virus-induced cytopathic effect. It is filed as functional. An outline of the steps:
as §1

In data set [8] the test system is Mammalian orthoreovirus 1. The data set is described as follows: Antiviral activity against Reovirus-1 infected in African green monkey Vero cells assessed as inhibition of virus-induced cytopathic effect. It counts as functional. An outline of the steps:
as §1

The next data set relates to Sindbis virus. The data set is described as follows: Antiviral activity against Sindbis virus infected in African green monkey Vero cells assessed as inhibition of virus-induced cytopathic effect. It counts as functional. In short, it runs like this:
as §1

Another data set has as its system Punta Toro virus. The data set is described as follows: Antiviral activity against Punta Toro virus infected in African green monkey Vero cells assessed as inhibition of virus-induced cytopathic effect. It is filed as functional. An outline of the steps: as §1
The test system of another data set is Feline coronavirus. Kind of data set: Antiviral activity against Feline coronavirus infected in CRFK cells assessed as inhibition of virus-induced cytopathic effect. It is filed as functional, cell-based.
The test system of data set [9] is Human alphaherpesvirus 1. The data set is described as follows: Antiviral activity against wild type Herpes simplex virus 1 KOS infected in HEL cells assessed as inhibition of virus-induced cytopathic effect. The settings on record: Human alphaherpesvirus 1, KOS. It counts as functional, cell-based.
For data set [10], the system named is Human alphaherpesvirus 1. Kind of data set: Antiviral activity against thymidine kinase-deficient ACV-resistant Herpes simplex virus 1 KOS infected in HEL cells assessed as inhibition of virus-induced cytopathic effect. The following applies: Human alphaherpesvirus 1, KOS. It is filed as functional, cell-based.
For the next data set, the system named is Vaccinia virus. The data set is described as follows: Antiviral activity against Vaccinia virus Lederle infected in HEL cells assessed as inhibition of virus-induced cytopathic effect. It is filed as functional, cell-based. The settings on record: Orthopoxvirus vaccinia.
In the next data set the test system is HEL. The data set is described as §2. It counts as cell-based. The settings on record: human, hel, 72 h. An outline of the steps: as §3
Data set [11] deals with Vesicular stomatitis virus. The data set is described as follows: Antiviral activity against Vesicular stomatitis virus infected in HEL cells assessed as inhibition of virus-induced cytopathic effect. It counts as functional, cell-based.
The test system of a further data set is Influenza A virus. The data set is described as follows: Antiviral activity against Influenza A virus (H1N1) infected in HEL cells assessed as inhibition of virus-induced cytopathic effect. It is filed as functional, cell-based.
Another data set concerns Influenza A virus H3N2. The data set is described as follows: Antiviral activity against Influenza A virus H3N2 infected in HEL cells assessed as inhibition of virus-induced cytopathic effect. It is filed as functional, cell-based.
A further data set has as its system Influenza B virus. The data set is described as follows: Antiviral activity against influenza B virus infected in HEL cells assessed as inhibition of virus-induced cytopathic effect. It is filed as functional, cell-based.

A word on the EC50: it is the concentration that produces a half-maximal response. What is called CC50 is the concentration that lowers cell viability or growth by half. Turning to `CC(C)OC(=O)OCOP(=O)(COCCOc1cc(N)nc(N)n1)OCOC(=O)OC(C)C`, the EC50 in the data set with Human alphaherpesvirus 2 was 1.01 µM; in the data set on Human alphaherpesvirus 3 [1] it was 0.32 µM; with Human alphaherpesvirus 3 [2] it was 0.29 µM; in the data set with Human betaherpesvirus 5 [3], 90.1 µM; with Human betaherpesvirus 5 [4] it was 86.3 µM. For the same molecule, in data set [5], the MCC is > 202 µM. In data set [6], the half-maximal cytotoxic concentration (CC50) at 72 h amounted to 15.1 µM. Moreover, the outcome (with Coxsackievirus B4; in [7]; in the data set with Human respirovirus 3; in data set [8]; in the data set with Sindbis virus; in the data set on Punta Toro virus) was inactive. Also, in the data set with Feline coronavirus, the outcome was inactive.

For the molecule `CCOC(=O)[C@H](Cc1ccccc1)NP(=O)(COCCn1cnc(N)nc1=O)N[C@@H](Cc1ccccc1)C(=O)OCC`, the concentration for a half-maximal effect (EC50) in the data set on Human alphaherpesvirus 1 [9] was 32.5 µM; in the data set with Human alphaherpesvirus 2 it was 39.5 µM; with Human alphaherpesvirus 1 [10], 42 µM; in the data set on Human alphaherpesvirus 3 [1], 29.4 µM; with Human alphaherpesvirus 3 [2], 26.8 µM; in the data set on Human betaherpesvirus 5 [3] it was 15.5 µM. Besides, the EC50 with Human betaherpesvirus 5 [4] was 7.5 µM; in the data set with Vaccinia virus it was > 100 µM. The MCC in [5] was > 100 µM. In addition, in the data set with HEL, the 50% cytotoxic concentration (CC50) is > 100 µM. Besides, the outcome (in data set [11]; in the data set with Coxsackievirus B4; in data set [7]; with Human respirovirus 3; in data set [8]; in the data set on Sindbis virus) was inactive. The result in the data set on Punta Toro virus, with Feline coronavirus, with Influenza A virus, in the data set with Influenza A virus H3N2 and in the data set with Influenza B virus was inactive.
